Legend:
[1] = The dissociation constant was measured as binding affinity to P-Glycoprotein C-terminal cytosolic domain using the grafit program.
In short: (§1)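 Tryptophan fluorescence excited at 295 nm, emission scanned 310–380 nm and integrated after buffer Raman subtraction. Chalcone titrated in successive additions up to 20 µM. Quenching corrected for inner-filter effect using N-acetyltryptophanamide. KD and ΔFmax obtained by curve fitting.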

[2] = The maximal fluorescence quenching was determined using the Grafit program.; in short: as §1

Kd [1] [µM] | maximal fluorescence quenching [2] [%] | Compound
0.25 | 86.6 | O=C(/C=C/c1ccc(I)cc1)c1c(O)cc(O)cc1O
– | 87.8 | O=C(/C=C/c1ccccc1)c1c(O)cc(O)cc1O [2',4',6-TRIHYDROXYCHALCONE]
4.8 | 86.8 | O=C(/C=C/c1ccc(O)cc1)c1c(O)cc(O)cc1O [4,2',4',6'-TETRAHYDROXYCHALCONE]
0.57 | 88.7 | O=C(/C=C/c1ccc(Br)cc1)c1c(O)cc(O)cc1O [4-BROMO-2',4',6'-TRIHYDROXYCHALCONE]
1.3 | 80.1 | O=C(/C=C/c1ccc(Cl)cc1)c1c(O)cc(O)cc1O [4-CHLORO-2',4',6'-TRIHYDROXYCHALCONE]
3.6 | 88.1 | O=C(/C=C/c1ccc(F)cc1)c1c(O)cc(O)cc1O [4-FLUORO-2',4',6'-TRIHYDROXYCHALCONE]
2.3 | 85.5 | COc1ccc(/C=C/C(=O)c2c(O)cc(O)cc2O)cc1 [4-METHOXYL-2',4',6'-TRIHYDROXYCHALCONE]

— ChEMBL document CHEMBL1131145, “Halogenated chalcones with high-affinity binding to P-glycoprotein: potential modulators of multidrug resistance” (J Med Chem, 1998)
